Holding throughout (assay type): functional, cell-based
Assay [1] relates to HCT-15. Kind of assay: Antiproliferative activity against human HCT15 cells after 48 hrs by sulforhodamine B assay. The note with it: for pIC50: HCT-15, 48 h. The gist of the method:
(§1)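 Cells kept in RPMI1640 with 5% FBS at 37 °C, 5% CO2. HCT15/CL02 is a line derived from HCT15 by stepwise doxorubicin exposure. Cells seeded and left 24 h to attach, then exposed continuously for 48 h to serially diluted saponins. Fixed with cold 10% TCA, 1 h at 4 °C, stained with 0.4% SRB, dye solubilized in 10 mM Tris (pH 10.5), absorbance at 520 nm. Each run in triplicate; IC50 by nonlinear regression, mean ± SD of three independent experiments.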

Assay [2] has as its system HCT-15. The experiment in a line: (§2) Antiproliferative activity against human HCT15/CL02 cells after 48 hrs by sulforhodamine B assay. The gist of the method: as §1
The subject of another assay is MES-SA/Dx5. The experiment in a line: (§3) Antiproliferative activity against human MESSA/DX5 cells after 48 hrs by sulforhodamine B assay. The gist of the method:
as §1

In another assay the test system is MES-SA. The experiment in a line: (§4) Antiproliferative activity against human MESSA cells after 48 hrs by sulforhodamine B assay. The gist of the method: as §1
The nature of assay [3]: as §2. Conditions: HCT-15, 48 h. Summed up: as §1
The nature of assay [4]: as §3. The note with it: MES-SA/Dx5, 48 h. The gist of the method: as §1
Assay [5] is described as follows: as §4. Conditions: MES-SA. Summed up:
as §1

The structures appear in SMILES notation. pIC50: −log10 of the molar value. Calls of active or inactive are those of the source. The rule behind the calls is not given here.

Turning to `C[C@@H]1O[C@@H](O[C@H]2[C@H](OC(=O)[C@]34CCC(C)(C)C[C@H]3C3=CC[C@@H]5[C@@]6(C)C[C@H](O)[C@H](O[C@@H]7O[C@H](CO)[C@@H](O)[C@H](O[C@@H]8O[C@H](CO)[C@@H](O)[C@H](O)[C@H]8O)[C@H]7O)C(CO)(CO)[C@@H]6CC[C@@]5(C)[C@]3(C)C[C@H]4O)OC[C@H](O)[C@@H]2O)[C@H](O)[C@H](O)[C@H]1O[C@@H]1OC[C@@H](O)[C@H](O)[C@H]1O`, the result in the assay with HCT-15 [1], in the assay on HCT-15 [2], with MES-SA/Dx5 and in the assay on MES-SA was Active.
Regarding `CC(=O)O[C@H]1[C@@H](O)[C@H](O[C@H]2[C@H](OC(=O)[C@]34CCC(C)(C)C[C@H]3C3=CC[C@@H]5[C@@]6(C)C[C@H](O)[C@H](O[C@@H]7O[C@H](CO)[C@@H](O)[C@H](O[C@@H]8O[C@H](CO)[C@@H](O)[C@H](O)[C@H]8O)[C@H]7O)[C@@](C)(CO)[C@@H]6CC[C@@]5(C)[C@]3(C)C[C@H]4O)OC[C@H](O)[C@@H]2O)O[C@@H](C)[C@@H]1O[C@@H]1OC[C@@H](O)[C@H](O[C@@H]2OC[C@](O)(CO)[C@H]2O)[C@H]1O` [2'OACETYLPOLYGALACIN D2], the pIC50 in the assay with HCT-15 [1] is 5.44; in assay [3], 5.23; in assay [4], 5.47; in assay [5], 5.47.
For `C[C@@H]1O[C@@H](O[C@H]2[C@H](OC(=O)[C@]34CCC(C)(C)C[C@H]3C3=CC[C@@H]5[C@@]6(C)C[C@H](O)[C@H](O[C@@H]7O[C@H](CO)[C@@H](O)[C@H](O[C@@H]8O[C@H](CO)[C@@H](O)[C@H](O)[C@H]8O)[C@H]7O)C(CO)(CO)[C@@H]6CC[C@@]5(C)[C@]3(C)C[C@H]4O)OC[C@H](O)[C@@H]2O)[C@H](O)[C@H](O)[C@H]1O[C@@H]1OC[C@@H](O)[C@H](O[C@@H]2OC[C@](O)(CO)[C@H]2O)[C@H]1O` [PLATYCODIN D2], the negative logarithm of the IC50 (pIC50) in the assay on HCT-15 [1] is 5.02; in assay [3] it was 5.24; in assay [4], 5.28; in assay [5], 5.46.
As for `C[C@@H]1O[C@@H](O[C@H]2[C@H](OC(=O)[C@]34CCC(C)(C)C[C@H]3C3=CC[C@@H]5[C@@]6(C)C[C@H](O)[C@H](O[C@@H]7O[C@H](CO)[C@@H](O)[C@H](O[C@@H]8O[C@H](CO)[C@@H](O)[C@H](O)[C@H]8O)[C@H]7O)[C@@](C)(CO)[C@@H]6CC[C@@]5(C)[C@]3(C)C[C@H]4O)OC[C@H](O)[C@@H]2O)[C@H](O)[C@H](O)[C@H]1O[C@@H]1OC[C@@H](O)[C@H](O[C@@H]2OC[C@](O)(CO)[C@H]2O)[C@H]1O` [POLYGALACIN D2], the negative logarithm of the IC50 (pIC50) in the assay on HCT-15 [1] was 5.42; in assay [3] it was 5.24; in assay [4], 5.47; in assay [5], 5.59.
The matching figures for `CC(=O)O[C@H]1[C@@H](O)[C@H](O[C@H]2[C@H](OC(=O)[C@]34CCC(C)(C)C[C@H]3C3=CC[C@@H]5[C@@]6(C)C[C@H](O)[C@H](O[C@@H]7O[C@H](CO)[C@@H](O)[C@H](O)[C@H]7O)C(CO)(CO)[C@@H]6CC[C@@]5(C)[C@]3(C)C[C@H]4O)OC[C@H](O)[C@@H]2O)O[C@@H](C)[C@@H]1O[C@@H]1OC[C@@H](O)[C@H](O[C@@H]2OC[C@](O)(CO)[C@H]2O)[C@H]1O`: 5.47, 5.38, 5.66 and 5.64.
Consider `CC(=O)O[C@H]1[C@H](O[C@H]2[C@H](OC(=O)[C@]34CCC(C)(C)C[C@H]3C3=CC[C@@H]5[C@@]6(C)C[C@H](O)[C@H](O[C@@H]7O[C@H](CO)[C@@H](O)[C@H](O)[C@H]7O)C(CO)(CO)[C@@H]6CC[C@@]5(C)[C@]3(C)C[C@H]4O)OC[C@H](O)[C@@H]2O)O[C@@H](C)[C@H](O[C@@H]2OC[C@@H](O)[C@H](O[C@@H]3OC[C@](O)(CO)[C@H]3O)[C@H]2O)[C@H]1O` [3'O-ACETYLPLATYCODIN D], for which the negative-log IC50 (pIC50) was 5.47 with HCT-15 [1], 5.39 in assay [3], 5.66 in assay [4] and 5.64 in assay [5].
The matching figures for `CC(=O)O[C@H]1[C@H](O[C@H]2[C@H](OC(=O)[C@]34CCC(C)(C)C[C@H]3C3=CC[C@@H]5[C@@]6(C)C[C@H](O)[C@H](O[C@@H]7O[C@H](CO)[C@@H](O)[C@H](O[C@@H]8O[C@H](CO)[C@@H](O)[C@H](O)[C@H]8O)[C@H]7O)[C@@](C)(CO)[C@@H]6CC[C@@]5(C)[C@]3(C)C[C@H]4O)OC[C@H](O)[C@@H]2O)O[C@@H](C)[C@H](O[C@@H]2OC[C@@H](O)[C@H](O[C@@H]3OC[C@](O)(CO)[C@H]3O)[C@H]2O)[C@H]1O`: 5.44, 5.24, 5.47 and 5.48.
The matching figures for `CC(=O)O[C@H]1[C@@H](O)[C@H](O[C@H]2[C@H](OC(=O)[C@]34CCC(C)(C)C[C@H]3C3=CC[C@@H]5[C@@]6(C)C[C@H](O)[C@H](O[C@@H]7O[C@H](CO)[C@@H](O)[C@H](O)[C@H]7O)[C@@](C)(CO)[C@@H]6CC[C@@]5(C)[C@]3(C)C[C@H]4O)OC[C@H](O)[C@@H]2O)O[C@@H](C)[C@@H]1O[C@@H]1OC[C@@H](O)[C@H](O[C@@H]2OC[C@](O)(CO)[C@H]2O)[C@H]1O`: 5.17, less than 5.00, 5.38 and 5.44.
Consider `CC(=O)O[C@H]1[C@H](O[C@H]2[C@H](OC(=O)[C@]34CCC(C)(C)C[C@H]3C3=CC[C@@H]5[C@@]6(C)C[C@H](O)[C@H](O[C@@H]7O[C@H](CO)[C@@H](O)[C@H](O)[C@H]7O)[C@@](C)(CO)[C@@H]6CC[C@@]5(C)[C@]3(C)C[C@H]4O)OC[C@H](O)[C@@H]2O)O[C@@H](C)[C@H](O[C@@H]2OC[C@@H](O)[C@H](O[C@@H]3OC[C@](O)(CO)[C@H]3O)[C@H]2O)[C@H]1O`, for which the pIC50 was less than 5.00 in the assay on HCT-15 [1], less than 5.00 in assay [3], 5.21 in assay [4] and 5.20 in assay [5].
Regarding `COc1cc([C@@H]2c3cc4c(cc3[C@@H](O[C@@H]3O[C@@H]5CO[C@@H](C)O[C@H]5[C@H](O)[C@H]3O)[C@H]3COC(=O)[C@H]23)OCO4)cc(OC)c1O` [ETOPOSIDE], the pIC50 in the assay on HCT-15 [1] is 5.80; in assay [3], less than 5.00; in assay [4], less than 5.00; in assay [5], 6.52.
With `C[C@@H]1O[C@@H](O[C@H]2[C@H](OC(=O)[C@]34CCC(C)(C)C[C@H]3C3=CC[C@@H]5[C@@]6(C)C[C@H](O)[C@H](O[C@@H]7O[C@H](CO)[C@@H](O)[C@H](O)[C@H]7O)[C@@](C)(CO)[C@@H]6CC[C@@]5(C)[C@]3(C)C[C@H]4O)OC[C@H](O)[C@@H]2O)[C@H](O)[C@H](O)[C@H]1O[C@@H]1OC[C@@H](O)[C@H](O[C@@H]2OC[C@](O)(CO)[C@H]2O)[C@H]1O` [POLYGALACIN D], the pIC50 in the assay with HCT-15 [1] is 5.07; in assay [3], less than 5.00; in assay [4], 5.11; in assay [5], 5.30.
The matching figures for `C[C@@H]1O[C@@H](O[C@H]2[C@H](OC(=O)[C@]34CCC(C)(C)C[C@H]3C3=CC[C@@H]5[C@@]6(C)C[C@H](O)[C@H](O[C@@H]7O[C@H](CO)[C@@H](O)[C@H](O)[C@H]7O)C(CO)(CO)[C@@H]6CC[C@@]5(C)[C@]3(C)C[C@H]4O)OC[C@H](O)[C@@H]2O)[C@H](O)[C@H](O)[C@H]1O[C@@H]1OC[C@@H](O)[C@H](O[C@@H]2OC[C@](O)(CO)[C@H]2O)[C@H]1O` [PLATYCODIN D]: 5.24, 5.10, less than 5.00 and 5.41.

(Values after ChEMBL document CHEMBL1641387, “Antiproliferative effects of saponins from the roots of Platycodon grandiflorum on cultured human tumor cells” (J Nat Prod, 2010).)
